Where “and” joins values, the source holds several entries; their conditions need not be identical. Identical values can stand only once.
Experiments:
Details in all cases: in vivo, iv
Mus musculus [1] = assay: Biodistribution of labeled B72.3-chelator conjugate(DTPA amide)s in Nude mice bearing LS174T tumors, in lungs, administered intravenously expressed as % of injected dose of indium-111 per gram of tissue; assay type: ADME, organism-based, Lung
Mus musculus [2] = assay: Biodistribution of labeled B72.3-chelator conjugate(DTPA amide) in nude mice bearing LS174T tumors, in kidney, administered intravenously expressed as % of injected dose of indium-111 per gram of tissue; assay type: ADME, organism-based
Mus musculus [3] = assay: Biodistribution of labeled B72.3-chelator conjugate in Nude mice bearing LS174T tumors, in liver, administered intravenously expressed as % of injected dose of indium-111 per gram of tissue
Mus musculus [4] = assay: Biodistribution of labeled B72.3-chelator conjugate(DTPA amide) in Nude mice bearing LS174T tumors, in blood, administered intravenously expressed as % of injected dose of indium-111 per gram of tissue; assay type: ADME, organism-based
Mus musculus [5] = assay: Biodistribution of labeled B72.3-chelator conjugate(DTPA amide) in Nude mice bearing LS174T tumor (Ag-), administered intravenously expressed as % of injected dose of indium-111 per gram of tissue; assay type: ADME, organism-based
Mus musculus [6] = assay: Biodistribution of labeled B72.3-chelator conjugate (DTPA amide) in Nude mice bearing LS174T tumor (Ag+), administered intravenously expressed as % of injected dose of indium-111 per gram of tissue; assay type: ADME, organism-based
Mus musculus [7] = assay: Biodistribution of labeled B72.3-chelator conjugate(DTPA amide) in Nude mice bearing LS174T tumors, in spleen, administered intravenously expressed as % of injected dose of indium-111 per gram of tissue; assay type: ADME, organism-based
Mus musculus [8] = assay: Biodistribution of labeled B72.3-chelator conjugatec in Nude mice bearing LS174T tumor (Ag+), administered intravenously expressed as % of injected dose of indium-111 per gram of tissue; assay type: ADME, organism-based
Mus musculus [9] = assay: Biodistribution of labeled B72.3-chelator conjugate(EDTA isothiocynates) in Nude mice bearing LS174T tumors, in spleen, administered intravenously expressed as % of injected dose of indium-111 per gram of tissue; assay type: ADME, organism-based
Procedure, shortened: (§1)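 Female athymic nu/nu mice (BALB/c background) were given 5×10^6 A375 melanoma cells (antigen-negative) s.c. in the left flank, then 14 days later 1.25×10^6 LS174T colorectal cells (antigen-positive) in the right flank. After a further 7–14 days, with tumors at 100–500 mg, mice were randomized and given 2.0 μg indium-111-labeled B72.3 conjugate in saline i.v. by tail vein. At 48 h, tissues were weighed and gamma-counted, and activity was expressed as % of counted injectate per gram.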

Mus musculus [10] = assay: Biodistribution of labeled B72.3-chelator conjugate(EDTA isothiocynates) in nude mice bearing LS174T tumors, in kidney, administered intravenously expressed as % of injected dose of indium-111 per gram of tissue; assay type: ADME, organism-based; procedure, shortened: as §1
Mus musculus [11] = assay: Biodistribution of labeled B72.3-chelator conjugate (EDTA isothiocynates) in Nude mice bearing LS174T tumors, in blood, administered intravenously expressed as % of injected dose of indium-111 per gram of tissue; assay type: ADME, organism-based; procedure, shortened: as §1
Mus musculus [12] = assay: Biodistribution of labeled B72.3-chelator conjugate(EDTA isothiocynates) in Nude mice bearing LS174T tumors, in liver, administered intravenously expressed as % of injected dose of indium-111 per gram of tissue; assay type: ADME, organism-based; procedure, shortened: as §1
Mus musculus [13] = assay: Biodistribution of labeled B72.3-chelator conjugate(EDTA isothiocynates) in Nude mice bearing LS174T tumors, in lungs, administered intravenously expressed as % of injected dose of indium-111 per gram of tissue; assay type: ADME, organism-based, Lung; procedure, shortened: as §1
Mus musculus [14] = assay: Biodistribution of labeled B72.3-chelator conjugate(DTPA isothiocynates) in Nude mice bearing LS174T tumors, in lungs, administered intravenously expressed as % of injected dose of indium-111 per gram of tissue; assay type: ADME, organism-based, Lung; procedure, shortened: as §1
Mus musculus [15] = assay: Biodistribution of labeled B72.3-chelator conjugate(DTPA isothiocynates) in Nude mice bearing LS174T tumor (Ag+), administered intravenously expressed as % of injected dose of indium-111 per gram of tissue; assay type: ADME, organism-based; procedure, shortened: as §1
Mus musculus [16] = assay: Biodistribution of labeled B72.3-chelator conjugate(DTPA isothiocynates) in nude mice bearing LS174T tumors, in kidney, administered intravenously expressed as % of injected dose of indium-111 per gram of tissue; assay type: ADME, organism-based; procedure, shortened: as §1
Mus musculus [17] = assay: Biodistribution of labeled B72.3-chelator conjugate(DTPA isothiocynates) in Nude mice bearing LS174T tumors, in spleen, administered intravenously expressed as % of injected dose of indium-111 per gram of tissue; assay type: ADME, organism-based; procedure, shortened: as §1
Mus musculus [18] = assay: Biodistribution of labeled B72.3-chelator conjugate (DTPA isothiocynates) in Nude mice bearing LS174T tumors, in blood, administered intravenously expressed as % of injected dose of indium-111 per gram of tissue; assay type: ADME, organism-based; procedure, shortened: as §1
Mus musculus [19] = assay: Biodistribution of labeled B72.3-chelator conjugate(DTPA isothiocynates) in Nude mice bearing LS174T tumors, in liver, administered intravenously expressed as % of injected dose of indium-111 per gram of tissue; assay type: ADME, organism-based; procedure, shortened: as §1
Mus musculus [20] = assay: Biodistribution of labeled B72.3-chelator conjugate(DTPA amide) in Nude mice bearing LS174T tumor (Ag+), administered intravenously expressed as % of injected dose of indium-111 per gram of tissue; assay type: ADME, organism-based
Mus musculus [21] = assay: Biodistribution of labeled B72.3-chelator conjugate (DTPA amide) in Nude mice bearing LS174T tumors, in blood, administered intravenously expressed as % of injected dose of indium-111 per gram of tissue; assay type: ADME, organism-based

Row | Biodistribution (Mus musculus [1]) | Biodistribution (Mus musculus [2]) | Biodistribution (Mus musculus [3]) | Biodistribution (Mus musculus [4]) [%] | Biodistribution (Mus musculus [5]) [%] | Biodistribution (Mus musculus [6]) [%] | Biodistribution (Mus musculus [7]) | Structure (SMILES) | also measured
1 | 5.5% | 5.9% | 6.1% | 12.1 | 5.2 | 21.1 | 3.9% | O=C(O)CN(CCN(CC(=O)O)C(Cc1ccc(N=C=S)cc1)C(=O)O)CC(=O)O (stereo not given) | 
2 | 4.1% | 2.3% | 6.9% | 8.9 | 4.1 | 19.5 | 4% | O=C(O)CN(CCN(CC(=O)O)CC(=O)O)CCN(CC(=O)O)C(Cc1ccc(N=C=S)cc1)C(=O)O (stereo not given) | 
3 |  |  |  |  |  |  |  | Nc1ccc(CC(CN(CC(=O)O)CC(=O)O)N(CC(=O)O)CC(=O)O)cc1 (stereo not given) | Biodistribution (Mus musculus [8]): 20.82%; Biodistribution (Mus musculus [9]): 11.68%; Biodistribution (Mus musculus [10]): 16.91%; Biodistribution (Mus musculus [11]): 19.82%; Biodistribution (Mus musculus [12]): 14.26%; Biodistribution (Mus musculus [13]): 9.19%
4 |  |  |  |  |  |  |  | Nc1ccc(CC(CN(CCN(CC(=O)O)CC(=O)O)CC(=O)O)N(CC(=O)O)CC(=O)O)cc1 (stereo not given) | Biodistribution (Mus musculus [14]): 9.94%; Biodistribution (Mus musculus [15]): 25.94%; Biodistribution (Mus musculus [16]): 8.99%; Biodistribution (Mus musculus [17]): 5.03%; Biodistribution (Mus musculus [18]): 18.37%; Biodistribution (Mus musculus [19]): 9.09%
5 | 6.3% and 6.15% | 17.14% and 12.64% | 17.2% and 19.39% | 10.67 | 6.23 | 18.97 | 9.14% and 12.12% | O=C(O)CN(CCN(CC(=O)O)CC(=O)O)CCN(CC(=O)O)CC(=O)O [PENTETIC ACID] | Biodistribution (Mus musculus [20]): 42.22%; Biodistribution (Mus musculus [21]): 11.23%

— ChEMBL document CHEMBL1124329, “Synthesis of novel bifunctional chelators and their use in preparing monoclonal antibody conjugates for tumor targeting” (J Med Chem, 1989)
